Data set [1] addresses 3',5'-cyclic-AMP phosphodiesterase 4B (Homo sapiens, UniProt Q07343). Put plainly: Inhibition of human PDE4B in Sf9 cells. Type of data set: cell-based. The gist of the method: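 Catalytic activity of human recombinant PDE4B enzyme was measured by scintillation proximity assay (SPA).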
Data set [2] in a line: Selectivity for human PDE4B over PDE3.
A short description of data set [3]: Inhibition of PDE5. An outline of the steps:
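Inhibition of human recombinant PDE5 catalytic activity, measured by scintillation proximity assay.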

A short description of data set [4]: Inhibition of PDE3. An outline of the steps:
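Inhibition of PDE3 isolated from bovine aorta, measured as loss of catalytic activity by scintillation proximity assay (SPA).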

Data set [5] concerns PBMC. Nature of the data set: Inhibition of TNF alpha production in human PBMC cells by ELISA. In kind it is functional, cell-based. An outline of the steps:
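PBMCs were isolated from heparinised human blood by centrifugation on histopaque (1000g, 30 min), washed, and resuspended at 5 × 10⁵ cells/ml in RPMI1640 with 10% foetal calf serum, 1% L-glutamine and 1% penicillin/streptomycin. Cells were preincubated with compound for 1 h at 37 °C, 5% CO₂, then stimulated with LPS (1 ng/ml final) for a further 20 h.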

Data set [6] is described as follows: Selectivity for human PDE4B over PDE5.
A short description of data set [7]: Oral bioavailability in rat. Type of data set: ADME, organism-based. The conditions noted are these: in vivo.
Data set [8] in a line: Half life in po dosed rat. Type of data set: ADME, organism-based. The conditions noted are these: in vivo.

Chain of 3',5'-cyclic-AMP phosphodiesterase 4B (Q07343 whole entry): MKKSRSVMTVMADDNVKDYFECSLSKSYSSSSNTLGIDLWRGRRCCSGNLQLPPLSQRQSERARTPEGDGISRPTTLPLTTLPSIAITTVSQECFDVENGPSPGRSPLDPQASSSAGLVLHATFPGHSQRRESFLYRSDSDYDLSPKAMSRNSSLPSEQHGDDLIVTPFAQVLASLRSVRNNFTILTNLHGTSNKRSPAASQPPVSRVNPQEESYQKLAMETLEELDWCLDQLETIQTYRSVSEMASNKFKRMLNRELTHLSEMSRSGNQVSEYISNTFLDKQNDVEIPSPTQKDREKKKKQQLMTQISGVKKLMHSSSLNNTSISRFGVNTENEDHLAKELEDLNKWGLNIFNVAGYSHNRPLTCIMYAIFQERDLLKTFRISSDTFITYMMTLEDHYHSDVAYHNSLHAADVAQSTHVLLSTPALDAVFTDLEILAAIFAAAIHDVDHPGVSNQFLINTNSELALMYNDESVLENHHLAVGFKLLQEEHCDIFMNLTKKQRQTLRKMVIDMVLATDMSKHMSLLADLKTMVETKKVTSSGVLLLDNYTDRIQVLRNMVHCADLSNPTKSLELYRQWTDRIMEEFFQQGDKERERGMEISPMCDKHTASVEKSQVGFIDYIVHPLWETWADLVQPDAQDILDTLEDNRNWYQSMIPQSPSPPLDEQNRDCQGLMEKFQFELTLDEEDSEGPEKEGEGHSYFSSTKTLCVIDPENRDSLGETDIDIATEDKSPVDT

The term IC50 denotes the concentration needed to halve the response being measured. High values mean weaker potency in that assay, low ones greater potency in that assay. In turn, `CCOC(=O)c1cnc2c(cnn2CC)c1NS(=O)(=O)c1ccccc1` had an IC50 in data set [1] of over 31600 nM.

`CCOC(=O)c1cnc2c(cnn2CCO)c1NC1CCOCC1` had an IC50 in data set [1] of 158 nM.

`CCOC(=O)c1cnc2c(cnn2CC)c1NCC(C)C` showed an IC50 in data set [1] of 15.8 nM.

Regarding `CCOC(=O)c1cnc2c(cnn2CC)c1N1CCCC1`, the midpoint of inhibition in data set [1], the IC50, lay at 631 nM.

As a reminder, the pIC50 is the negative decadic logarithm of the IC50, by convention in mol/L. The low end stands for a large IC50, the high end for a small IC50. In the case of `CCn1ncc2c(NC3CCOCC3)c(C(N)=O)cnc21`, the Selectivity ratio in data set [2] and in data set [6] was over 100 each time. In addition, the half-maximal inhibitory concentration (IC50) in data set [1] is 25.1 nM; in data set [5], 79.4 nM. Moreover, the pIC50 in data set [3] is on record as 4.8; in data set [4] it was under 4.5.

Consider `CCn1ncc2c(NC3CCOCC3)c(C(=O)NC3CCN(C(C)=O)CC3)cnc21`, for which the Selectivity ratio in data set [2] and in data set [6] was over 100 each time. The IC50 in data set [1] was 126 nM.

Turning to `CCn1ncc2c(NC3CCOCC3)c(C(=O)N(C)Cc3ccccc3)cnc21`, the Selectivity ratio in data set [2] and in data set [6] was over 100 in each case. The half-maximal inhibitory concentration (IC50) in data set [1] is 50.1 nM.

The molecule `CCOC(=O)c1cnc2c(cnn2-c2ccccc2)c1NC1CCOCC1` showed an IC50 in data set [1] of 3160 nM.

As to `CCn1ncc2c(NC3CCOCC3)c(C(=O)N3CCCC3)cnc21`, the Selectivity ratio in data set [2] and in data set [6] was over 100 throughout. Moreover, the midpoint of inhibition in data set [1], the IC50, lay at 158 nM.

In the case of `CCn1ncc2c(NC3CCOCC3)c(C(=O)NC3CC3)cnc21`, the Selectivity ratio in data set [2] and in data set [6] was over 100 in each case. Besides, in data set [1], the IC50 was 100 nM.

For the molecule `CCOC(=O)c1cnc2c(cnn2CC)c1NC1CCOCC1`, the IC50 in data set [1] is 10 nM.

`CCOC(=O)c1cnc2c(cnn2CC)c1Nc1ccc(OC)cc1` showed an IC50 in data set [1] of 1000 nM.

Regarding `CCOC(=O)c1cnc2c(cnn2CC)c1NC(=O)c1ccccc1`, the IC50 in data set [1] was 2510 nM.

Take `CCOC(=O)CCn1ncc2c(NC3CCOCC3)c(C(=O)OCC)cnc21`: in data set [1], 5010 nM corresponded to half-maximal inhibition (IC50).

As to `CCn1ncc2c(NC3CCOCC3)c(C(=O)NCC3CCCCC3)cnc21`, the Selectivity ratio in data set [2] and in data set [6] was over 100 each time. Besides, the IC50 in data set [1] was 7.94 nM; in data set [5] it was 63.1 nM. Moreover, the pIC50 in data set [3] is given as 5.5; in data set [4], under 4.5.

Molecule `CCCn1ncc2c(NC3CCOCC3)c(C(=O)OCC)cnc21` showed a half-inhibitory concentration (IC50) in data set [1] of 100 nM.

Take `CCn1ncc2c(NC3CCOCC3)c(C(=O)Nc3ccc(F)cc3)cnc21`: the Selectivity ratio in data set [2] and in data set [6] was over 100 each time. Moreover, the pIC50 in data set [3] is under 4.7; in data set [4], under 4.5. This molecule showed an IC50 in data set [5] of 39.8 nM.

In data set [1], `CCOC(=O)c1cnc2[nH]ncc2c1NC1CCOCC1` showed an IC50 of 2000 nM.

With `CCC(CC)CNC(=O)c1cnc2c(cnn2CC)c1NC1CCOCC1`, the Selectivity ratio in data set [2] and in data set [6] was over 100 in each case. Also, the half-inhibitory concentration (IC50) is 20 nM in data set [1] and 79.4 nM in data set [5]. In addition, the pIC50 is recorded as 4.8 in data set [3] and under 4.5 in data set [4].

`CCOC(=O)c1cnc2c(cnn2CC)c1NCc1ccc(F)cc1` showed an IC50 in data set [1] of 316 nM.

For the molecule `CCOC(=O)c1cnc2c(cnn2CC)c1NC1CCCC1`, in data set [1], half-maximal inhibition (IC50) was put at 63.1 nM.

`CCOC(=O)c1cnc2c(cnn2CC)c1Nc1ccccc1` had an IC50 in data set [1] of 158 nM.

On to `CCOC(=O)c1cnc2c(cnn2Cc2ccccc2)c1NC1CCOCC1`, for which the IC50 in data set [1] was 3980 nM.

With `CCOC(=O)c1cnc2c(cnn2C)c1NC1CCOCC1`, half-maximal inhibition in data set [1] (IC50) was put at 251 nM.

`CCn1ncc2c(NC3CCOCC3)c(C(=O)NC3CCCC3)cnc21`: the Selectivity ratio in data set [2] and in data set [6] was over 100 throughout. Also, the results for the concentration for half-maximal inhibition (IC50) in data set [1] and in data set [5] were 50.1 nM and 158 nM, respectively. The negative-log IC50 (pIC50) was under 4.7 in data set [3] and under 4.5 in data set [4].

With `CCOC(=O)c1cnc2c(cnn2C(C)C)c1NC1CCOCC1`, the half-maximal inhibitory concentration (IC50) in data set [1] is 200 nM.

`CCOC(=O)c1cnc2c(cnn2CC)c1N(C)C1CCOCC1` gave an IC50 in data set [1] of 251 nM.

In general, bioavailability refers to dose-corrected exposure relative to a reference, in per cent. The low end stands for little systemic uptake, the high end for much systemic uptake. The half-life is how long it takes for the measured level to halve. As for `CCn1ncc2c(NC3CCOCC3)c(C(=O)NCc3ccccc3)cnc21`, the Selectivity ratio in data set [2] and in data set [6] was over 100 throughout. Moreover, the bioavailability in data set [7] turned out to be 35%. In addition, the figures for the pIC50 in data set [3] and in data set [4] were 5.7 and under 4.5, respectively. This molecule also gave an IC50 in data set [5] of 20 nM. The molecule further had a half-life in data set [8] of 1.6 h.

As for `CCCCNc1c(C(=O)OCC)cnc2c1cnn2CC` [CARTAZOLATE], in data set [1], the IC50 was 200 nM.
